Experimental data from ChEMBL document CHEMBL1141876, “Quinols as novel therapeutic agents. 2.(1) 4-(1-Arylsulfonylindol-2-yl)-4-hydroxycyclohexa-2,5-dien-1-ones and related agents as potent and selective antitumor agents” (2005).

How the values were obtained:
Format in all cases: functional
[1] = test system: Panel NCI-60 (60 carcinoma cell lines); test: Mean in vitro GI50 value against 60 human cancer cell line was determined
[2] = test system: HCT-116; test: Mean in vitro LC50 value against human HCT116 cell line was determined; conditions: read-out: LC50 (the source's name)
How it was run: (§1)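 NCI 60-cell-line screen. Cells seeded at densities suited to each line's growth and left drug-free for 24 h. Agents then added at five 10-fold dilutions, top concentration 100 μM, for 48 h. Cellular protein measured by sulforhodamine B colorimetry. LC50 read from these curves; for line 1 it is averaged across the 60 lines.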

[3] = test system: UACC-62; test: Mean in vitro LC50 value against human UACC-62 cell line was determined; conditions: read-out: LC50 (the source's name); how it was run: as §1
[4] = test system: Panel NCI-60 (60 carcinoma cell lines); test: Mean in vitro LC50 value against 60 human cancer cell line was determined; conditions: read-out: LC50 (the source's name); how it was run: as §1
[5] = test system: ACHN; test: Mean in vitro LC50 value against human ACHN cell line was determined; conditions: read-out: LC50 (the source's name); how it was run: as §1
[6] = test system: LOX IMVI; test: Mean in vitro LC50 value against human LOX IMVI cell line was determined; conditions: read-out: LC50 (the source's name); how it was run: as §1
[7] = test system: U-251; test: Mean in vitro LC50 value against human U251 cell line was determined; conditions: read-out: LC50 (the source's name); how it was run: as §1
[8] = test system: CAKI-1; test: Mean in vitro LC50 value against human CAKI-1 cell line was determined; conditions: read-out: LC50 (the source's name); how it was run: as §1
[9] = test system: UO-31; test: Mean in vitro LC50 value against human UO-31 cell line was determined; conditions: read-out: LC50 (the source's name); how it was run: as §1
[10] = test system: RXF 393; test: Mean in vitro LC50 value against human RXF 393 cell line was determined; conditions: read-out: LC50 (the source's name); how it was run: as §1

Row | SMILES | GI50 [1] [µM] | CC50 [2] [µM] | CC50 [3] [µM] | CC50 [4] [µM] | CC50 [5] [µM] | CC50 [6] [µM] | CC50 [7] [µM] | CC50 [8] [µM] | CC50 [9] [µM] | CC50 [10] [µM]
1 | O=C1C=CC(O)(c2nc3ccccc3[nH]2)C=C1 | 0.87 | 1.86 | 1.41 | 13.2 | – | – | – | – | – | –
2 | COc1ccc2c(c1)cc(C1(O)C=CC(=O)C=C1)n2S(=O)(=O)c1ccccc1 | 0.13 | – | – | 6.17 | 0.45 | 0.47 | – | – | – | –
3 | O=C1C=CC(O)(c2cc3ccccc3n2S(=O)(=O)c2ccccc2)c2ccccc21 (stereo not given) | 0.45 | 0.79 | – | 7.76 | – | 0.78 | – | – | – | –
4 | O=C1C=CC(O)(c2cc3ccccc3n2S(=O)(=O)c2ccc3ccccc3c2)C=C1 | 0.19 | 0.37 | – | 5.62 | – | – | 0.51 | – | – | –
5 | O=C1C=CC(O)(c2cc3ccccc3n2S(=O)(=O)c2ccccc2)C=C1 | 0.039 | – | – | 2.95 | – | – | – | 0.053 | – | –
6 | O=C1C=CC(O)(c2cc3ccccc3n2S(=O)(=O)c2ccc(F)cc2)C=C1 | 0.23 | 0.36 | – | 7.76 | – | – | – | – | 0.63 | –
7 | CC(C)c1cc(C(C)C)c(S(=O)(=O)n2c(C3(O)C=CC(=O)C=C3)cc3ccccc32)c(C(C)C)c1 | 0.43 | 0.55 | – | 11.2 | – | – | – | – | – | 0.78
8 | COc1ccc(S(=O)(=O)n2c(C3(O)C=CC(=O)C=C3)cc3ccccc32)cc1 | 0.16 | 0.11 | – | 6.31 | – | 0.38 | – | – | – | –
9 | O=C1C=CC(O)(c2nc3ccccc3s2)C=C1 | 0.23 | 0.43 | – | 3.39 | – | – | – | – | – | 0.58
10 | O=C1C=CC(O)(c2cc3ccc(F)cc3n2S(=O)(=O)c2ccccc2)C=C1 | 0.016 | < 0.01 | – | 2.24 | 0.02 | – | – | – | – | –
11 | O=C1C=CC(O)(c2cc3cc(F)ccc3n2S(=O)(=O)c2ccccc2)C=C1 | 0.066 | 0.05 | – | 3.23 | – | 0.063 | – | – | – | –
12 | O=C1C=CC(O)(c2cc3ccccc3[nH]2)C=C1 | 1.38 | 5.13 | – | 24 | – | – | – | – | – | 3.39
13 | Cc1ccc(S(=O)(=O)n2c(C3(O)C=CC(=O)c4ccccc43)cc3ccccc32)cc1 (stereo not given) | 0.39 | 0.45 | – | 5.62 | – | 0.72 | – | – | – | –
14 | Cc1ccc(S(=O)(=O)n2c(C3(O)C=CC(=O)C=C3)cc3ccccc32)cc1 | 0.11 | 0.048 | – | 7.24 | – | 0.23 | – | – | – | –
